According to ChEMBL document CHEMBL1147666, “Fluorinated amphiphilic amino acid derivatives as antioxidant carriers: a new class of protective agents” (J Med Chem, 2006):

Tests used:
[1] = system: Radical scavenging activity; assay: Radical reducing potency by ABTS cation radical reduction assay per 30 mins at […]; type: functional
Outline: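 ABTS cation radical reduction assay (modified Re et al.). Assay ABTS•+ 105 µM, test compound 0.5 mM final. Started by adding the test agent. Read every minute at 420 nm for 30 min. DMSO vehicle controls at 2.5% final. Output is reduced ABTS•+ in nmol/30 min, mean ± SEM, N = 10.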

[2] = system: Radical scavenging activity; assay: Hydroxyl radical scavenging activity by ABTS competition assay per 30 mins at 1 umol/mL; type: functional
Outline: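 Fenton-initiated ABTS cation radical formation in distilled water adjusted to pH 5.0. Mix: ABTS 1 mM and FeSO4 0.5 mM (stock), test compound 1 mM in DMSO, 10% final DMSO in vehicle controls. Started by adding H2O2 10 mM (stock). Read at 420 nm every minute for 30 min. Output is quenched ABTS•+ in nmol/30 min, mean ± SEM, N = 10.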

Mixed cortical cells [3] = assay: Inhibition of hydrogen peroxide-induced death of mixed cortical cells of E15 Sprague-Dawley rat embryo at 10 uM; type: functional; conditions: Mixed cortical cell
Outline: (§1)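 Primary mixed cortical cultures from E15 Sprague-Dawley rat embryos, exposed 24 h to oxidotoxin (hydrogen peroxide, peroxynitrite or doxorubicin, 200 µM) plus antioxidant at 10 µM. Cell death measured by trypan blue absorbance at 590 nm. Reported as % inhibition of trypan blue absorbance versus vehicle, mean ± SEM, N = 10.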

Rotifers [4] = assay: Viability of rotifers against hydrogen peroxide toxicity at 10 uM; type: organism-based; conditions: Rotifera; read-out: Activity
Outline: (§2)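 Whole rotifers of defined, uniform age from one stock culture; standardized viability assay. Animals exposed 24 h to oxidotoxin (hydrogen peroxide or doxorubicin) at 200 µM together with antioxidant at 10 µM. Vehicle-only controls run in parallel. Read-out is % viable organisms, mean ± SEM, N = 10; ANOVA with Bonferroni t-test vs vehicle.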

Mixed cortical cells [5] = assay: Inhibition of peroxynitrite-induced death of mixed cortical cells of E15 Sprague-Dawley rat embryo at 10 uM; type: functional; conditions: Mixed cortical cell; outline: as §1
Rotifers [6] = assay: Viability of rotifers against doxorubicin toxicity at 10 uM; type: organism-based; conditions: Rotifera; read-out: Activity; outline: as §2
Mixed cortical cells [7] = assay: Inhibition of doxorubicin-induced death of mixed cortical cells of E15 Sprague-Dawley rat embryo at 10 uM; type: functional; conditions: Mixed cortical cell; outline: as §1

`O=C(O)CCc1c[nH]c2ccccc12` gave an Activity [1] of 96.5 nM, an Activity [2] of 95.7 nM and an inhibition at 10 µM (Mixed cortical cells [3]) of 87.7%. It also gave a survival at 10 µM (Rotifers [4]) of 67.9%, an inhibition at 10 µM (Mixed cortical cells [5]) of 83.8% and a survival at 10 µM (Rotifers [6]) of 53.8%. For the same compound, the inhibition at 10 µM (Mixed cortical cells [7]) was 76.1%.

With `CC(C)(C)/[N+]([O-])=C/c1ccccc1` the Activity [1] was 7.8 nM, the Activity [2] was 18.2 nM and the inhibition at 10 µM (Mixed cortical cells [3]) was 25%. For the same compound, the survival at 10 µM (Rotifers [4]) was 25.6%, the inhibition at 10 µM (Mixed cortical cells [5]) was 20.6% and the survival at 10 µM (Rotifers [6]) was 18.7%. The inhibition at 10 µM (Mixed cortical cells [7]) was 24.2%.

Work on `Cc1c(C)c2c(c(C)c1O)CCC(C)(C(=O)O)O2` (configuration not stated) [TROLOX] yielded an Activity [1] of 93.4 nM, an Activity [2] of 87.3 nM and an inhibition at 10 µM (Mixed cortical cells [3]) of 22.2%. For the same compound, the survival at 10 µM (Rotifers [4]) was 13%, the inhibition at 10 µM (Mixed cortical cells [5]) was 16.8% and the survival at 10 µM (Rotifers [6]) was 13.1%. It also gave an inhibition at 10 µM (Mixed cortical cells [7]) of 15.5%.

`O=C(O)CCCCC1CCSS1` (stereo not drawn) [LIPOIC ACID, ALPHA] gave an Activity [1] of 44.1 nM, an inhibition at 10 µM (Mixed cortical cells [3]) of 15.1% and a survival at 10 µM (Rotifers [4]) of 14.1%. It also gave an inhibition at 10 µM (Mixed cortical cells [5]) of 13.1%, a survival at 10 µM (Rotifers [6]) of 13.3% and an inhibition at 10 µM (Mixed cortical cells [7]) of 14.8%.
